For assay [1], the system named is Mus musculus. The assay is described as follows: In Vivo detection in Mice plasma after oral administration of 41.63 mg/kg detected in the form of AZT phosphodiester 2 after 4 hr. In kind it is functional, organism-based. The arrangement: dose 41.63 mg/kg.
The test system of assay [2] is Mus musculus. Description: In Vivo detection in Mice brains after oral administration of 41.63 mg/kg detected in the form of AZT after 0.5 hr. It is filed as functional.
Assay [3] is filed under the species Mus musculus. Description: Concentration of external nucleoside in mouse brain. It is filed as functional. In a few lines:
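Male Swiss mice (6 weeks, 18–20 g) dosed by oral gavage in saline vehicle at 20 mg/kg AZT or molar equivalent (3 mM, 1.5 µmol/mouse). Brains taken 0.5–48 h post-dose, homogenized in acetonitrile–water 3:1, centrifuged, lyophilized and filtered. Analysed by column-switching C18 HPLC with diode-array detection against spiked standards and vehicle controls. Three mice per time point, triplicates; not recovery-corrected.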

Assay [4] deals with Mus musculus. Description: In Vivo detection of total AZT in Mice brains after oral administration of 41.63 mg/kg after 2 hr. It is filed as functional. In outline:
(§1)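 Male Swiss mice (18–20 g) dosed orally with a 3 mM solution in […] vehicle; decapitated at 0.5–48 h. Brains were homogenized in acetonitrile-water (3:1), centrifuged at 6000g for 40 min at 4 °C, lyophilized, redissolved in water and filtered (0.45 µm). Reversed-phase C18 column-switching HPLC with diode-array detection; standard spiking; vehicle-fed controls. Three mice per point, triplicates.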

Assay [5] deals with Mus musculus. Description: In Vivo detection in Mice plasma after oral administration of 41.63 mg/kg detected in the form of AZT after 8 hr. In kind it is functional, organism-based. The arrangement: dose 41.63 mg/kg.
Assay [6] concerns Mus musculus. The assay is described as follows: In Vivo detection in Mice plasma after oral administration of 41.63 mg/kg detected in the form of AZT phosphodiester 2 after 0.5 hr. It is filed as functional, organism-based. The arrangement: dose 41.63 mg/kg.
Assay [7] concerns Mus musculus. Description: In Vivo detection in Mice plasma after oral administration of 41.63 mg/kg detected in the form of AZT phosphodiester 2 after 2 hr. In kind it is functional, organism-based. The arrangement: dose 41.63 mg/kg.
Assay [8] relates to Mus musculus. Description: In Vivo detection in Mice brains after oral administration of 41.63 mg/kg detected in the form of AZT 5`-P after 4 hr. It is filed as functional.
The subject of assay [9] is Mus musculus. The assay is described as follows: In Vivo detection of total AZT in Mice plasma after oral administration of 41.63 mg/kg after 1 hr. In kind it is functional, organism-based. The arrangement: dose 41.63 mg/kg. In outline: (§2)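 Male Swiss mice (18–20 g, six weeks old) given the test substance or vehicle ([…]) by gavage as a 3 mM solution (1.5 µmol/mouse). Aortic blood was collected into heparinized tubes at 0.5–48 h and centrifuged at 13000g for 10 min. Plasma was stored at -22 °C and analysed by HPLC. Three mice were used per time point, in triplicate. Values were not corrected for recovery.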

Assay [10] deals with Mus musculus. The assay is described as follows: In Vivo detection in Mice brains after oral administration of 41.63 mg/kg detected in the form of AZT after 24 hr. It is filed as functional.
For assay [11], the system named is Mus musculus. The assay is described as follows: In Vivo detection of total AZT in Mice plasma after oral administration of 41.63 mg/kg after 4 hr. It is filed as functional, organism-based. The arrangement: dose 41.63 mg/kg. In outline: as §2
The subject of assay [12] is Mus musculus. The assay is described as follows: In Vivo detection in Mice plasma after oral administration of 41.63 mg/kg detected in the form of AZT 5`-P after 8 hr. The arrangement: dose 41.63 mg/kg. In kind it is functional, organism-based.
The test system of assay [13] is Mus musculus. The assay is described as follows: In Vivo detection of total AZT in Mice plasma after oral administration of 41.63 mg/kg after 0.5 hr. It is filed as functional, organism-based. The arrangement: dose 41.63 mg/kg. In outline:
as §2

The test system of assay [14] is Mus musculus. The assay is described as follows: In Vivo detection of total AZT in Mice plasma after oral administration of 41.63 mg/kg after 8 hr. It is filed as functional, organism-based. The arrangement: dose 41.63 mg/kg. In outline:
as §2

In assay [15] the test system is Mus musculus. The assay is described as follows: In Vivo detection in Mice plasma after oral administration of 41.63 mg/kg detected in the form of AZT after 1 hr. The arrangement: dose 41.63 mg/kg. In kind it is functional, organism-based.
For assay [16], the system named is Mus musculus. The assay is described as follows: In Vivo detection in Mice brains after oral administration of 41.63 mg/kg detected in the form of AZT after 4 hr. It is filed as functional.
Assay [17] concerns Mus musculus. The assay is described as follows: In Vivo detection of total AZT in Mice brains after oral administration of 41.63 mg/kg after 8 hr. In kind it is functional. In a few lines: as §1
Assay [18] concerns Mus musculus. The assay is described as follows: In Vivo detection in Mice plasma after oral administration of 41.63 mg/kg detected in the form of AZT after 4 hr. In kind it is functional, organism-based. The arrangement: dose 41.63 mg/kg.
The test system of assay [19] is Mus musculus. Description: In Vivo detection of total AZT in Mice brains after oral administration of 41.63 mg/kg after 24 hr. In kind it is functional. In outline:
as §1

Assay [20] deals with Mus musculus. Description: In Vivo detection in Mice brains after oral administration of 58.33 mg/kg detected in the form of AZT 5`-P after 4 hr. It is filed as functional.
Assay [21] concerns Mus musculus. Description: In Vivo detection in Mice plasma after oral administration of 58.33 mg/kg detected in the form of AZT phosphodiester 3 after 8 hr. It is filed as functional, organism-based. The arrangement: dose 58.33 mg/kg. In outline:
as §2

In assay [22] the test system is Mus musculus. Description: In Vivo detection in Mice brains after oral administration of 58.33 mg/kg detected in the form of AZT phosphodiester 2 after 0.5 hr. In kind it is functional.
Assay [23] relates to Mus musculus. Description: In Vivo detection of total AZT in Mice brains after oral administration of 58.33 mg/kg after 4 hr. It is filed as functional. In a few lines: as §1
In assay [24] the test system is Mus musculus. Description: In Vivo detection in Mice plasma after oral administration of 58.33 mg/kg detected in the form of AZT phosphodiester 3 after 1 hr. It is filed as functional, organism-based. The arrangement: dose 58.33 mg/kg. In outline:
as §2

In assay [25] the test system is Mus musculus. Description: In Vivo detection in Mice plasma after oral administration of 58.33 mg/kg detected in the form of AZT 5`-P after 1 hr. The arrangement: dose 58.33 mg/kg. In kind it is functional, organism-based.
For assay [26], the system named is Mus musculus. Description: In Vivo detection in Mice brains after oral administration of 58.33 mg/kg detected in the form of AZT phosphodiester 3 after 2 hr. In kind it is functional.
Assay [27] deals with Mus musculus. Description: In Vivo detection in Mice brains after oral administration of 58.33 mg/kg detected in the form of AZT phosphodiester 2 after 1 hr. It is filed as functional.
The subject of assay [28] is Mus musculus. Description: In Vivo detection of total AZT in Mice plasma after oral administration of 58.33 mg/kg after 48 hr. The arrangement: dose 58.33 mg/kg. In kind it is functional, organism-based. In a few lines: as §2
Assay [29] has as its system Mus musculus. Description: In Vivo detection in Mice brains after oral administration of 58.33 mg/kg detected in the form of AZT phosphodiester 3 after 0.5 hr. It is filed as functional.
Assay [30] has as its system Mus musculus. The assay is described as follows: In Vivo detection in Mice plasma after oral administration of 58.33 mg/kg detected in the form of AZT phosphodiester 2 after 24 hr. In kind it is functional, organism-based. The arrangement: dose 58.33 mg/kg. In outline: as §2
Assay [31] relates to Mus musculus. Description: In Vivo detection of total AZT in Mice brains after oral administration of 58.33 mg/kg after 0.5 hr. In kind it is functional. In a few lines: as §1
The test system of assay [32] is Mus musculus. The assay is described as follows: In Vivo detection in Mice brains after oral administration of 58.33 mg/kg detected in the form of AZT 5`-P after 8 hr. It is filed as functional.
For assay [33], the system named is Mus musculus. The assay is described as follows: In Vivo detection in Mice brains after oral administration of 58.33 mg/kg detected in the form of AZT 5`-P after 0.5 hr. In kind it is functional.
The subject of assay [34] is Mus musculus. Description: In Vivo detection in Mice plasma after oral administration of 58.33 mg/kg detected in the form of AZT 5`-P after 8 hr. The arrangement: dose 58.33 mg/kg. It is filed as functional, organism-based.
Assay [35] has as its system Mus musculus. The assay is described as follows: In Vivo detection of total AZT in Mice brains after oral administration of 58.33 mg/kg after 8 hr. In kind it is functional. In outline:
as §1

The subject of assay [36] is Mus musculus. The assay is described as follows: In Vivo detection in Mice plasma after oral administration of 58.33 mg/kg detected in the form of AZT phosphodiester 3 after 4 hr. It is filed as functional, organism-based. The arrangement: dose 58.33 mg/kg. In a few lines:
as §2

Assay [37] relates to Mus musculus. The assay is described as follows: In Vivo detection of total AZT in Mice plasma after oral administration of 58.33 mg/kg after 4 hr. It is filed as functional, organism-based. The arrangement: dose 58.33 mg/kg. In outline: as §2
The subject of assay [38] is Mus musculus. Description: In Vivo detection in Mice plasma after oral administration of 58.33 mg/kg detected in the form of AZT phosphodiester 3 after 48 hr. In kind it is functional, organism-based. The arrangement: dose 58.33 mg/kg. In outline: as §2

For the compound `Cc1cn([C@H]2C[C@H](N=[N+]=[N-])[C@@H](COP(=O)(O)OCCO[C@H]3O[C@H](CO)[C@@H](O)[C@H](O)[C@@H]3O)O2)c(=O)[nH]c1=O`, the Plasma content amounted to 0 nM ml-1 in assay [1]; 0 nM ml-1 in assay [5]; 4.5 nM ml-1 in [6]; 1.6 nM ml-1 in assay [7]; 43.5 nM ml-1 in assay [9]; 6.7 nM ml-1 in [11]. Moreover, the Plasma content stood at 5.7 nM ml-1 in [12]; 56.5 nM ml-1 in [13]; 5.7 nM ml-1 in assay [14]; 18.3 nM ml-1 in assay [15]; 0 nM ml-1 in [18]. In addition, the Brain content was found to be 1.8 nmol/g in assay [2]; 26.2 nM ml-1 in assay [4]; 59.3 nmol/g in assay [8]; 0.8 nmol/g in assay [10]; 0.9 nmol/g in assay [16]; 43.1 nM ml-1 in assay [17]. The same compound came in with a Brain content in assay [19] of 61.8 nM ml-1. In [3], this compound showed an External nucleoside of 8000 nM/g.

Regarding `CCCCCCCCCCCCCCCCOP(=O)(OCCO[C@H]1O[C@H](CO)[C@@H](O)[C@H](O)[C@@H]1O)OCC1OC(n2cc(C)c(=O)[nH]c2=O)CC1N=[N+]=[N-]` (stereo partly drawn), the Brain content in assay [20] was 114 nmol/g; in assay [22], 0.3 nmol/g; in [23], 122 nmol/g; in assay [26], 0 nmol/g; in assay [27], 8.5 nmol/g; in assay [29] it was 0 nmol/g. Also, the Brain content amounted to 38.5 nM ml-1 in assay [31], 106 nmol/g in [32], 36.7 nmol/g in assay [33] and 113 nmol/g in [35]. For the same compound, the Plasma content turned out to be 0 nM ml-1 in [21]; 0 nM ml-1 in [24]; 12.7 nM ml-1 in assay [25]; 14.2 nM ml-1 in assay [28]; 0 nM ml-1 in assay [30]; 17.7 nM ml-1 in assay [34]. Also, the figures for the Plasma content in [36], in assay [37] and in assay [38] were 0 nM ml-1, 5.3 nM ml-1 and 0 nM ml-1, respectively.

Source of the values: ChEMBL document CHEMBL1125520, “Improved brain delivery of AZT using a glycosyl phosphotriester prodrug” (1992).
